Assay results published in ChEMBL document CHEMBL1122115, “Antimalarials. 13. 5-Alkoxy analogues of 4-methylprimaquine” (1982).

How the values were obtained:
Assay type in all cases: functional
[1] = tested on: Mus musculus; experiment: Antimalarial activity against Plasmodium berghei in mice (Mus musculus) at 160 mg/kg dose administered subcutaneously; toxic; conditions: route subcutaneous
Summary of the method: (§1)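 Primary mouse screen: groups of five mice infected with a lethal dose of P. berghei 3 days before drug administration. Drug given subcutaneously, routinely in sesame or peanut oil. Mean survival time compared with infected untreated controls; extension in survival time (ΔMST) taken as antimalarial activity.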

[2] = tested on: Mus musculus; experiment: Antimalarial activity against Plasmodium berghei in mice (Mus musculus) at 5 mg/kg dose administered subcutaneously; active; conditions: route subcutaneous; summary of the method: as §1
[3] = tested on: Plasmodium cynomolgi; experiment: Radio curative antimalarial activity against Plasmodium cynomolgi in Rhesus monkey at 0.25 mg/kg (base/day) peroral dose; cured 0 of 3; conditions: route oral
[4] = tested on: Mus musculus; experiment: Antimalarial activity against Plasmodium berghei in mice (Mus musculus) at 40 mg/kg dose administered subcutaneously; active; conditions: route subcutaneous; summary of the method: as §1
[5] = tested on: Plasmodium cynomolgi; experiment: Radio curative antimalarial activity against Plasmodium cynomolgi in rhesus monkey at 0.75 mg/kg (base/day) peroral dose; cured 0 of 3; conditions: route oral
[6] = tested on: Mus musculus; experiment: Antimalarial activity against Plasmodium berghei in mice (Mus musculus) at 20 mg/kg dose administered subcutaneously; active; conditions: route subcutaneous; summary of the method: as §1
[7] = tested on: Mus musculus; experiment: Antimalarial activity against Plasmodium berghei in mice (Mus musculus) at 640 mg/kg dose administered subcutaneously; toxic; conditions: route subcutaneous; summary of the method: as §1
[8] = tested on: Mus musculus; experiment: Antimalarial activity against Plasmodium berghei in mice (Mus musculus) at 10 mg/kg dose administered subcutaneously; active; conditions: route subcutaneous; summary of the method: as §1
[9] = tested on: Plasmodium cynomolgi; experiment: Radio curative antimalarial activity against Plasmodium cynomolgi in rhesus monkey at 0.25 mg/kg (base/day) peroral dose; cured 0 of 3; conditions: route oral
[10] = tested on: Mus musculus; experiment: Antimalarial activity against Plasmodium berghei in mice (Mus musculus) at 40 mg/kg dose administered subcutaneously; toxic; conditions: route subcutaneous; summary of the method: as §1
[11] = tested on: Mus musculus; experiment: Antimalarial activity against Plasmodium berghei in mice (Mus musculus) at 20 mg/kg dose administered subcutaneously; conditions: route subcutaneous; summary of the method: as §1
[12] = tested on: Plasmodium cynomolgi; experiment: Radio curative antimalarial activity against Plasmodium cynomolgi in rhesus monkey at 0.75 mg/kg (base/day) peroral dose;cured 3 of 5; conditions: route oral
[13] = tested on: Mus musculus; experiment: Antimalarial activity against Plasmodium berghei in mice (Mus musculus) at 40 mg/kg dose administered subcutaneously; active/3 toxic; conditions: route subcutaneous; summary of the method: as §1
[14] = tested on: Plasmodium cynomolgi; experiment: Radio curative antimalarial activity against Plasmodium cynomolgi in rhesus monkey at 0.25 mg/kg (base/day) peroral dose; cured 2 of 4; conditions: route oral
[15] = tested on: Plasmodium cynomolgi; experiment: Radio curative antimalarial activity against Plasmodium cynomolgi in rhesus monkey at 0.5 mg/kg (base/day) peroral dose; cured 1 of 1; conditions: route oral
[16] = tested on: Mus musculus; experiment: Antimalarial activity against Plasmodium berghei in mice (Mus musculus) at 20 mg/kg dose administered subcutaneously; active/3 toxic; conditions: route subcutaneous; summary of the method: as §1
[17] = tested on: Plasmodium cynomolgi; experiment: Radio curative antimalarial activity against Plasmodium cynomolgi in rhesus monkey at 0.25 mg/kg (base/day) peroral dose; cured 5 of 6; conditions: route oral
[18] = tested on: Plasmodium cynomolgi; experiment: Radio curative antimalarial activity against Plasmodium cynomolgi in rhesus monkey at 0.75 mg/kg (base/day) peroral dose; cured 0 of 2; conditions: route oral
[19] = tested on: Mus musculus; experiment: Antimalarial activity against Plasmodium berghei in mice (Mus musculus) at 40 mg/kg dose administered subcutaneously; conditions: route subcutaneous; summary of the method: as §1
[20] = tested on: Mus musculus; experiment: Antimalarial activity against Plasmodium berghei in mice (Mus musculus) at 160 mg/kg dose administered subcutaneously; active; conditions: route subcutaneous; summary of the method: as §1
[21] = tested on: Mus musculus; experiment: Antimalarial activity against Plasmodium berghei in mice (Mus musculus) at 320 mg/kg dose administered subcutaneously; active/3 toxic; conditions: route subcutaneous; summary of the method: as §1
[22] = tested on: Plasmodium cynomolgi; experiment: Radio curative antimalarial activity against Plasmodium cynomolgi in rhesus monkey at 0.25 mg/kg (base/day) peroral dose; cured 0 of 2; conditions: route oral
[23] = tested on: Mus musculus; experiment: Antimalarial activity against Plasmodium berghei in mice (Mus musculus) at 80 mg/kg dose administered subcutaneously; conditions: route subcutaneous; summary of the method: as §1
[24] = tested on: Mus musculus; experiment: Antimalarial activity against Plasmodium berghei in mice (Mus musculus) at 640 mg/kg dose administered subcutaneously; conditions: route subcutaneous; summary of the method: as §1
[25] = tested on: Mus musculus; experiment: Antimalarial activity against Plasmodium berghei in mice (Mus musculus) at 160 mg/kg dose administered subcutaneously; conditions: route subcutaneous; summary of the method: as §1
[26] = tested on: Mus musculus; experiment: Antimalarial activity against Plasmodium berghei in mice (Mus musculus) at 40 mg/kg dose administered subcutaneously; cure/1 toxic; conditions: route subcutaneous; summary of the method: as §1
[27] = tested on: Plasmodium cynomolgi; experiment: Radio curative antimalarial activity against Plasmodium cynomolgi in rhesus monkey at 0.75 mg/kg (base/day) peroral dose; cured 3 of 3; conditions: route oral
[28] = tested on: Plasmodium cynomolgi; experiment: Radio curative antimalarial activity against Plasmodium cynomolgi in rhesus monkey at 0.25 mg/kg (base/day) peroral dose; cured 1 of 4; conditions: route oral
[29] = tested on: Mus musculus; experiment: Antimalarial activity against Plasmodium berghei in mice (Mus musculus) at 20 mg/kg dose administered subcutaneously; cure and active at 1.25 mg/kg; summary of the method: as §1
[30] = tested on: Mus musculus; experiment: Antimalarial activity against Plasmodium berghei in mice (Mus musculus) at 320 mg/kg dose administered subcutaneously; active; conditions: route subcutaneous; summary of the method: as §1
[31] = tested on: Plasmodium cynomolgi; experiment: Radio curative antimalarial activity against Plasmodium cynomolgi in rhesus monkey at 0.5 mg/kg (base/day) peroral dose; cured 13 of 14; conditions: route oral
[32] = tested on: Mus musculus; experiment: Antimalarial activity against Plasmodium berghei in mice (Mus musculus) at 640 mg/kg dose administered subcutaneously; cure/1toxic; conditions: route subcutaneous; summary of the method: as §1
[33] = tested on: Plasmodium cynomolgi; experiment: Radio curative antimalarial activity against Plasmodium cynomolgi in rhesus monkey at 0.25 mg/kg (base/day) peroral dose; cured 8 of 14; conditions: route oral
[34] = tested on: Plasmodium cynomolgi; experiment: Radio curative antimalarial activity against Plasmodium cynomolgi in rhesus monkey at 0.75 mg/kg (base/day) peroral dose; cured 1 of 1; conditions: route oral
[35] = tested on: Mus musculus; experiment: Antimalarial activity against Plasmodium berghei in mice (Mus musculus) at 20 mg/kg dose administered subcutaneously; active/1 toxic; conditions: route subcutaneous; summary of the method: as §1
[36] = tested on: Plasmodium cynomolgi; experiment: Radio curative antimalarial activity against Plasmodium cynomolgi in rhesus monkey at 0.25 mg/kg (base/day) peroral dose; cured 2 of 2; conditions: route oral
[37] = tested on: Mus musculus; experiment: Antimalarial activity against Plasmodium berghei in mice (Mus musculus) at 40 mg/kg dose administered subcutaneously; active/1 toxic; conditions: route subcutaneous; summary of the method: as §1
[38] = tested on: Plasmodium cynomolgi; experiment: Radio curative antimalarial activity against Plasmodium cynomolgi in rhesus monkey at 0.125 mg/kg(base/day) peroral dose; Cured 6 of 10; conditions: route oral
[39] = tested on: Plasmodium cynomolgi; experiment: Radio curative antimalarial activity against Plasmodium cynomolgi in rhesus monkey at 0.75 mg/kg (base/day) peroral dose; cured 4 of 5; conditions: route oral
[40] = tested on: Plasmodium cynomolgi; experiment: Radio curative antimalarial activity against Plasmodium cynomolgi in rhesus monkey at 0.25 mg/kg (base/day) peroral dose; cured 4 of 4; conditions: route oral
[41] = tested on: Plasmodium cynomolgi; experiment: Radio curative antimalarial activity against Plasmodium cynomolgi in Rhesus monkey at 0.0625 mg/kg(base/day) peroral dose; Cured 0 of 2; conditions: route oral
[42] = tested on: Plasmodium cynomolgi; experiment: Radio curative antimalarial activity against Plasmodium cynomolgi in rhesus monkey at 0.25 mg/kg (base/day) peroral dose; cured 3 of 4; conditions: route oral
[43] = tested on: Mus musculus; experiment: Antimalarial activity against Plasmodium berghei in mice (Mus musculus) at 160 mg/kg dose administered subcutaneously; active/1 toxic; conditions: route subcutaneous; summary of the method: as §1
[44] = tested on: Plasmodium cynomolgi; experiment: Radio curative antimalarial activity against Plasmodium cynomolgi in Rhesus monkey at 0.125 mg/kg(base/day) peroral dose; Cured 11 of 13; conditions: route oral
[45] = tested on: Plasmodium cynomolgi; experiment: Radio curative antimalarial activity against Plasmodium cynomolgi in rhesus monkey at 0.0625 mg/kg(base/day) peroral dose; Cured 0 of 5; conditions: route oral
[46] = tested on: Mus musculus; experiment: Antimalarial activity against Plasmodium berghei in mice (Mus musculus) at 80 mg/kg dose administered subcutaneously; active; conditions: route subcutaneous; summary of the method: as §1
[47] = tested on: Mus musculus; experiment: Antimalarial activity against Plasmodium berghei in mice (Mus musculus) at 320 mg/kg dose administered subcutaneously; active/4 toxic; conditions: route subcutaneous; summary of the method: as §1
[48] = tested on: Mus musculus; experiment: Antimalarial activity against Plasmodium berghei in mice (Mus musculus) at 320 mg/kg dose administered subcutaneously; toxic; conditions: route subcutaneous; summary of the method: as §1
[49] = tested on: Plasmodium cynomolgi; experiment: Radio curative antimalarial activity against Plasmodium cynomolgi in rhesus monkey at 0.5 mg/kg (base/day) peroral dose; cured 10 of 12; conditions: route oral
[50] = tested on: Plasmodium cynomolgi; experiment: Radio curative antimalarial activity against Plasmodium cynomolgi in rhesus monkey at 0.75 mg/kg (base/day) peroral dose; cured 4 of 4; conditions: route oral

## CCC(CCCN)Nc1cc2c(c3c(C)ccnc13)OCCO2 (stereo not given)
[1]
  Delta MST: 5 days
[2]
  Delta MST: 7.8 days
[3]
  Cured animals: 0
[4]
  Delta MST: 7.6 days
[5]
  Cured animals: 0
[6]
  Delta MST: 7.2 days
[7]
  Delta MST: 5 days
[8]
  Delta MST: 7.6 days

## Cc1ccnc2c(NC(C)CCCN)cc3c(c12)OCCO3 (stereo not given)
[9]
  Cured animals: 0
[10]
  number of mice died of toxicity: 5 mice
[1]
  Delta MST: 5 days
[2]
  Delta MST: 6.7 days
[5]
  Cured animals: 0
[6]
  Delta MST: 11.1 days
[7]
  Delta MST: 5 days
[8]
  Delta MST: 8.3 days

## COc1cc(NC(C)CCCN)c2nc(C)cc(C)c2c1OC (stereo not given)
[11]
  Delta MST: 4.9 days
[1]
  Delta MST: 5 days
[12]
  Cured animals: 3
[13]
  Delta MST: 6.3 days
[7]
  Delta MST: 5 days
[14]
  Cured animals: 2

## COc1cc(NCCCC(C)N)c2nccc(C)c2c1OC (stereo not given)
[10]
  number of mice died of toxicity: 5 mice
[15]
  Cured animals: 1
[1]
  Delta MST: 5 days
[16]
  Delta MST: 11.4 days
[7]
  Delta MST: 5 days
[17]
  Cured animals: 5

## COc1cc(NCCCC(C)N)c2ncccc2c1OC (stereo not given)
[11]
  Delta MST: 1.3 days
[18]
  Cured animals: 0
[19]
  Delta MST: 3.1 days
[20]
  Delta MST: 7.3 days
[21]
  Delta MST: 9.9 days
[7]
  Delta MST: 5 days
[22]
  Cured animals: 0
[23]
  Delta MST: 5.1 days

## CCC(CCCN)Nc1cc2c(c3c(C)ccnc13)OCO2 (stereo not given)
[9]
  Cured animals: 0
[24]
  Delta MST: 0.9 days
[19]
  Delta MST: 0.5 days
[25]
  Delta MST: 0.5 days
[5]
  Cured animals: 0

## COc1cc(NC(C)CCCCN)c2nccc(C)c2c1OC (stereo not given)
[1]
  Delta MST: 5 days
[26]
  number of mice cured: 1 mice
[27]
  Cured animals: 3
[28]
  Cured animals: 1
[7]
  Delta MST: 5 days
[29]
  Delta MST: 3 days

## COc1cc(NC(C)CCCN)c2nccc(C)c2c1 (stereo not given)
[11]
  Delta MST: 3.1 days
[30]
  Delta MST: 10.1 days
[31]
  Cured animals: 13
[19]
  Delta MST: 4.9 days
[20]
  Delta MST: 9.1 days
[32]
  Delta MST: 3 days
[33]
  Cured animals: 8
[34]
  Cured animals: 1
[23]
  Delta MST: 5.5 days

## COc1cc(NCCCCC(C)N)c2nccc(C)c2c1OC (stereo not given)
[35]
  Delta MST: 7.5 days
[1]
  Delta MST: 5 days
[27]
  Cured animals: 3
[36]
  Cured animals: 2
[7]
  Delta MST: 5 days
[37]
  Delta MST: 8.7 days

## Cc1ccnc2c(NC(C)CCCN)cc3c(c12)OCO3 (stereo not given)
[24]
  Delta MST: 0.3 days
[19]
  Delta MST: 0.1 days
[25]
  Delta MST: 0.1 days

## CCC(CCCN)Nc1cc(OC)c(OC)c2c(C)ccnc12 (stereo not given)
[38]
  Cured animals: 6
[39]
  Cured animals: 4
[1]
  Delta MST: 5 days
[40]
  Cured animals: 4
[19]
  Delta MST: 0.1 days
[7]
  Delta MST: 5 days
[41]
  Cured animals: 0

## COc1cc(NC(C)CCCN)c2nccc(C)c2c1OC (stereo not given)
[15]
  Cured animals: 1
[11]
  Delta MST: 5.7 days
[42]
  Cured animals: 3
[43]
  Delta MST: 9.9 days
[44]
  Cured animals: 11
[45]
  Cured animals: 0
[4]
  Delta MST: 7.1 days
[46]
  Delta MST: 8.9 days
[7]
  Delta MST: 5 days
[47]
  Delta MST: 11.9 days

## COc1cc(NC(C)CCCN)c2ncccc2c1 (stereo not given) [PRIMAQUINE]
[1]
  Delta MST: 2 days
[48]
  Delta MST: 5 days
[49]
  Cured animals: 10
[19]
  Delta MST: 5 days
[46]
  Delta MST: 9.4 days
[7]
  Delta MST: 5 days
[22]
  Cured animals: 0
[50]
  Cured animals: 4
